Results published in ChEMBL document CHEMBL4393681, “The identification of naturally occurring labdane diterpenoid calcaratarin D as a potential anti-inflammatory agent” (Eur J Med Chem, 2019).

Experiments:
RAW264.7 [1] = assay: Anti-inflammatory activity in mouse RAW264.7 cells assessed as inhibition of LPS-induced IL-6 production at 1 uM pretreated for 1 hr followed by LPS stimulation and measured after 18 hrs by ELISA relative to control; assay type: functional; design: scale not given: the % may be the effect or the level left
Summary of the method: (§1)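 DMSO stocks (100 mM) were tested at 0.1, 1, 5 and 20 µM on LPS-stimulated RAW264.7 cells, with dexamethasone 1 µM as positive control. Secreted TNF-α or IL-6 was normalized to the percentage of viable LPS-stimulated cells at each concentration. Mean of three separate experiments, each in triplicate.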

[2] = Cytotoxicity against mouse RAW264.7 cells assessed as cell viability at 5 uM incubated for 18 hrs by celltiter-glo luminescent assay relative to control; assay type: cell-based; conditions: read-out: Activity
Summary of the method: (§2)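 Non-stimulated RAW264.7 cells were exposed to 0.1, 1, 5 and 20 µM compound from 100 mM DMSO stocks. Percent viability is the mean of three separate experiments with triplicate samples.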

[3] = Cytotoxicity against mouse RAW264.7 cells assessed as cell viability at 20 uM incubated for 18 hrs by celltiter-glo luminescent assay relative to control; assay type: cell-based; conditions: read-out: Activity; summary of the method: as §2
RAW264.7 [4] = assay: Anti-inflammatory activity in mouse RAW264.7 cells assessed as inhibition of LPS-induced TNFalpha production at 1 uM pretreated for 1 hr followed by LPS stimulation and measured after 18 hrs by ELISA relative to control; assay type: functional; design: scale not given: the % may be the effect or the level left; summary of the method: as §1
[5] = Cytotoxicity against mouse RAW264.7 cells assessed as cell viability at 0.1 uM incubated for 18 hrs by celltiter-glo luminescent assay relative to control; assay type: cell-based; conditions: read-out: Activity; summary of the method: as §2
RAW264.7 [6] = assay: Anti-inflammatory activity in mouse RAW264.7 cells assessed as inhibition of LPS-induced TNFalpha production at 20 uM pretreated for 1 hr followed by LPS stimulation and measured after 18 hrs by ELISA relative to control; assay type: functional; design: scale not given: the % may be the effect or the level left; summary of the method: as §1
RAW264.7 [7] = assay: Anti-inflammatory activity in mouse RAW264.7 cells assessed as inhibition of LPS-induced TNFalpha production at 5 uM pretreated for 1 hr followed by LPS stimulation and measured after 18 hrs by ELISA relative to control; assay type: functional; design: scale not given: the % may be the effect or the level left; summary of the method: as §1
[8] = Cytotoxicity against mouse RAW264.7 cells assessed as cell viability at 1 uM incubated for 18 hrs by celltiter-glo luminescent assay relative to control; assay type: cell-based; conditions: read-out: Activity; summary of the method: as §2
RAW264.7 [9] = assay: Anti-inflammatory activity in mouse RAW264.7 cells assessed as inhibition of LPS-induced IL-6 production at 0.1 uM pretreated for 1 hr followed by LPS stimulation and measured after 18 hrs by ELISA relative to control; assay type: functional; design: scale not given: the % may be the effect or the level left; summary of the method: as §1
RAW264.7 [10] = assay: Anti-inflammatory activity in mouse RAW264.7 cells assessed as inhibition of LPS-induced IL-6 production at 5 uM pretreated for 1 hr followed by LPS stimulation and measured after 18 hrs by ELISA relative to control; assay type: functional; design: scale not given: the % may be the effect or the level left; summary of the method: as §1
RAW264.7 [11] = assay: Anti-inflammatory activity in mouse RAW264.7 cells assessed as inhibition of LPS-induced TNFalpha production at 0.1 uM pretreated for 1 hr followed by LPS stimulation and measured after 18 hrs by ELISA relative to control; assay type: functional; design: scale not given: the % may be the effect or the level left; summary of the method: as §1
RAW264.7 [12] = assay: Anti-inflammatory activity in mouse RAW264.7 cells assessed as inhibition of LPS-induced IL-6 production at 20 uM pretreated for 1 hr followed by LPS stimulation and measured after 18 hrs by ELISA relative to control; assay type: functional; design: scale not given: the % may be the effect or the level left; summary of the method: as §1

Row | SMILES | Activity (RAW264.7 [1]) [%] | viability at 18 h, 5 µM [2] [%] | viability at 18 h, 20 µM [3] [%] | Activity (RAW264.7 [4]) [%] | viability at 18 h, 0.1 µM [5] [%] | Activity (RAW264.7 [6]) [%] | Activity (RAW264.7 [7]) [%] | viability at 18 h, 1 µM [8] [%] | Activity (RAW264.7 [9]) [%] | Activity (RAW264.7 [10]) [%] | Activity (RAW264.7 [11]) [%] | Activity (RAW264.7 [12]) [%]
1 | CC1(C)CCC[C@@]2(C)[C@H]1CC[C@]1(CO1)[C@@H]2C/C=C1\CCOC1=O | 92.3 | 95.1 | 85.7 | 88.3 | 97.8 | 33.1 | 55.6 | 97.6 | 102.3 | 81.4 | 100.3 | 63.9
2 | C=C1CC[C@H]2C(C)(C)CCC[C@]2(C)[C@H]1C[C@H](O)[C@H]1C(=O)OC[C@H]1O | 101.7 | 107 | 98.3 | 108.6 | 108 | 86.8 | 109.5 | 106 | 104.6 | 104.3 | 111.1 | 71.8
3 | C=C1CC[C@H]2C(C)(C)CCC[C@]2(C)[C@H]1C/C=C1/CCOC1=O | 94.1 | 95.4 | 85 | 81.8 | 103 | 48 | 69.9 | 101 | 101.5 | 85.6 | 99.8 | 64.8
4 | C=C1CC[C@H]2C(C)(C)CCC[C@]2(C)[C@H]1C[C@@H](O)C1=CCOC1=O [CURCUCOMOSIN C] | 84 | 108 | 91.9 | 101.5 | 109 | 33.4 | 79.3 | 111 | 100.6 | 75.6 | 112 | 47.1
5 | C=C1CC[C@H]2C(C)(C)CCC[C@]2(C)[C@H]1C/C=C1\CC(O)OC1=O (stereo not given in full) | 82.4 | 86.3 | 79 | 89.6 | 102 | 71.1 | 81.9 | 92.7 | 99.1 | 64 | 100.2 | 59.4
6 | C=C1CC[C@H]2C(C)(C)CCC[C@]2(C)[C@H]1C/C=C(\CCO)C(=O)O | 88.3 | 96.6 | 87.6 | 80.7 | 102 | 50.2 | 60.7 | 99.2 | 106 | 79.9 | 104.7 | 63.5
7 | CC1(C)CCC[C@]2(C)[C@H]3CC(=O)O[C@]3(C)CC[C@@H]12 | 100.3 | 97.2 | 95.9 | 101 | 99.3 | 63.9 | 79.9 | 96.6 | 94.6 | 93.8 | 104.8 | 89.7
8 | C=C1CC[C@H]2C(C)(C)CCC[C@]2(C)[C@H]1CC=O | 95 | 101 | 91.9 | 91.7 | 100 | 48.5 | 73.7 | 101 | 100 | 93 | 104 | 72.8
9 | C=C1CC[C@H]2C(C)(C)CCC[C@]2(C)[C@H]1C/C=C1\CCOC1=O | 93.9 | 102 | 100 | 94.6 | 103 | 52.6 | 73.1 | 107 | 103 | 83.9 | 104.4 | 76.3
10 | C=C1CC[C@H]2C(C)(C)CCC[C@]2(C)[C@H]1/C=C/C1=CCOC1=O [VILLOSIN] | 87.6 | 103 | 59 | 86.6 | 104 | 133.5 | 74.6 | 105 | 98.4 | 101.5 | 80.4 | 170.1
11 | CC1(C)CCC[C@@]2(C)[C@H]1CC[C@@]1(CO1)[C@@H]2C/C=C1\CCOC1=O | 79.7 | 90.9 | 80.4 | 88.6 | 101 | 20.5 | 48.4 | 97 | 101.6 | 35.2 | 114.8 | 22.3
12 | C=C1CC[C@H]2C(C)(C)CCC[C@]2(C)[C@H]1C/C=C1\CC(OC)OC1=O (stereo not given in full) | 79.1 | 101 | 100 | 77.7 | 102 | 27.5 | 44.7 | 102 | 101 | 70 | 104.7 | 59.9
13 | C=C1CC[C@H]2C(C)(C)CCC[C@]2(C)[C@H]1C/C=C1\CC(OCC)OC1=O (stereo not given in full) | 100.3 | 94.9 | 96.3 | 86.8 | 102 | 48.1 | 65.3 | 100 | 102.3 | 95.9 | 101.6 | 80.9
14 | C=C1CC[C@H]2C(C)(C)CCC[C@]2(C)[C@H]1C/C=C1\C(=O)OC[C@H]1O | 76.9 | 81.7 | 47.5 | 71.6 | 100 | 4.8 | 17.5 | 95.5 | 100.7 | 32.2 | 98.7 | 10.1
15 | C=C1CC[C@H]2C(C)(C)CCC[C@]2(C)[C@H]1C/C=C1\C=COC1=O | 99.6 | 90.8 | 82.6 | 84.6 | 102 | 26.6 | 53.6 | 97.7 | 99 | 85.9 | 94.1 | 61.5
